Measurements from ChEMBL document CHEMBL1129967, “3'-Chloro-3 alpha-(diphenylmethoxy)tropane but not 4'-chloro-3 alpha-(diphenylmethoxy)tropane produces a cocaine-like behavioral profile” (J Med Chem, 1997).

Columns and labels:
[1] = target: T1, Sodium-dependent dopamine transporter (Rattus norvegicus, UniProt P23977); assay: Displacement of [3H]WIN-35428 binding to the dopamine transporter (DAT) in Rat Caudate Putamen
[2] = target: T2, Muscarinic acetylcholine receptor M1 (Rattus norvegicus, UniProt P08482); assay: Displacement of [3H]pirenzepine binding at Muscarinic acetylcholine receptor M1 in rat brain P2 membranes.; type: cell membranes, Membrane
T2 sequence (P08482 whole entry): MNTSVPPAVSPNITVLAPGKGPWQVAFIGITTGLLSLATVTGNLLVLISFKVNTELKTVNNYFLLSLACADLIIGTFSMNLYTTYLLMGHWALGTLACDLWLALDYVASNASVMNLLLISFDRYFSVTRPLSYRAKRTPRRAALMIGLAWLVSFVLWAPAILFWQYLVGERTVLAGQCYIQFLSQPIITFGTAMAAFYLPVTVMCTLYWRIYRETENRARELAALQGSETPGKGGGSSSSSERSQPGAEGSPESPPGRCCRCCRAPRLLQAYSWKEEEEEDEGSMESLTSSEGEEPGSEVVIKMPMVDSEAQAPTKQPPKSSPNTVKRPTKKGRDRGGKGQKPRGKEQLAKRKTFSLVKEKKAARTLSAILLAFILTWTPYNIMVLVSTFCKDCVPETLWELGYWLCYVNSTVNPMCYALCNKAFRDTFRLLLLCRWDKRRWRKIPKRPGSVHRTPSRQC
In short: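 Rat brain P2 membranes (0.3 mg protein) in 50 mM Tris-HCl pH 7.4 with 5 mM MgCl2 and 5 nM [3H]pirenzepine. Nine competitor concentrations (0.03–300 nM), 60 min at 37 °C, filtered. Nonspecific binding defined with 10 μM QNB.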

[3] = target: Norepinephrine transporter (Rattus norvegicus) (UniProt Q9WTR4); assay: Percent inhibition at 10 uM for displacement of [3H]- desmethylimipramine binding at the norepinephrine transporter (NET) in rat cortex.
In short: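 Run by a contract screening service under a published method: [3H]desmethylimipramine at 3.0 nM final concentration.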

[4] = target: T1, Sodium-dependent dopamine transporter; assay: [3H]-Dopamine uptake inhibition in rat caudate putamen; type: functional, tissue-based
In short: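 Rat caudate putamen chopped into 225 μm slices, in oxygenated Krebs-HEPES at 37 °C. Filtered, tracer extracted with methanol/HCl and counted; filter blank subtracted. IC50 from the linear portion of the concentration–response curve by linear regression.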

[5] = target: Sodium-dependent serotonin transporter (Rattus norvegicus) (UniProt P31652); assay: Percent inhibition at 10 uM for displacement of [3H]- citalopram binding at the serotonin transporter (5HTT).
In short: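 Run by a contract screening service under a published method: [3H]citalopram at 0.7 nM final concentration.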

[6] = target: Sodium-dependent dopamine transporter (Rattus norvegicus) (UniProt P23977); assay: Selectivity ratio for [3H]-DA uptake inhibition to DAT binding; type: functional
Chain of Sodium-dependent dopamine transporter (Rattus norvegicus) (P23977 whole entry): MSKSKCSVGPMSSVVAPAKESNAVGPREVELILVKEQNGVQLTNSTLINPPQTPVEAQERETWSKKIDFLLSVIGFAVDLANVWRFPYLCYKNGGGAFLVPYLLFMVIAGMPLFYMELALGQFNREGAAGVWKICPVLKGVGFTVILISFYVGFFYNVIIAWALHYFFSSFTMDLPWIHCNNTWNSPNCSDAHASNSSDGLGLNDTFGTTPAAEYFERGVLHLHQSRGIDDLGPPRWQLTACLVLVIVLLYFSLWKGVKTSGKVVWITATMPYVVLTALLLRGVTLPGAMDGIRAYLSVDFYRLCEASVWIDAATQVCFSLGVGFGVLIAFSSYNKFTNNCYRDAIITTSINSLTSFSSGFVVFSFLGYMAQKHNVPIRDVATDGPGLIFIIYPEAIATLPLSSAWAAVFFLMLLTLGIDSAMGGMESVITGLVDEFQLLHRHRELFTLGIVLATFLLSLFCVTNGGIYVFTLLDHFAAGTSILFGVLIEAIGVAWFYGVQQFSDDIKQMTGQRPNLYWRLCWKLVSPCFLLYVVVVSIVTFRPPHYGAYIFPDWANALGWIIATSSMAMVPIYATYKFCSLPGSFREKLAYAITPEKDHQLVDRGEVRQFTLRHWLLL

Chain of Norepinephrine transporter (Rattus norvegicus) (Q9WTR4 as listed by the source): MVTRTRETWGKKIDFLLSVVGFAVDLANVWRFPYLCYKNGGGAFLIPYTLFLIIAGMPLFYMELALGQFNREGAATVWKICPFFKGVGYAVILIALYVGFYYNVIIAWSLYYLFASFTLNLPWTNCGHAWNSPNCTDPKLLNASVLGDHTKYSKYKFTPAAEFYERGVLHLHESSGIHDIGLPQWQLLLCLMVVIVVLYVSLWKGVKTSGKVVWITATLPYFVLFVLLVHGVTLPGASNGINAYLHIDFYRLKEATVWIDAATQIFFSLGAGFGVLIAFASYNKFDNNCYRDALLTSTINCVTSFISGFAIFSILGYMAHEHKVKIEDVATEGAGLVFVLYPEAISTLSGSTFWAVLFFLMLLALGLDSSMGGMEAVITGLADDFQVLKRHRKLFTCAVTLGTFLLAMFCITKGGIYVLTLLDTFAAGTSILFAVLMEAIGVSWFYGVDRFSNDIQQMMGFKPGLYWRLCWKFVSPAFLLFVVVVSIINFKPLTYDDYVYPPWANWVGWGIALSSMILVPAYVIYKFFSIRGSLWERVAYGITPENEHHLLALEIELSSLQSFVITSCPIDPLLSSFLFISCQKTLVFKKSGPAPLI
T1 sequence (P23977 whole entry): as the sequence (P23977 whole entry) above
Chain of Sodium-dependent serotonin transporter (Rattus norvegicus) (P31652 whole entry): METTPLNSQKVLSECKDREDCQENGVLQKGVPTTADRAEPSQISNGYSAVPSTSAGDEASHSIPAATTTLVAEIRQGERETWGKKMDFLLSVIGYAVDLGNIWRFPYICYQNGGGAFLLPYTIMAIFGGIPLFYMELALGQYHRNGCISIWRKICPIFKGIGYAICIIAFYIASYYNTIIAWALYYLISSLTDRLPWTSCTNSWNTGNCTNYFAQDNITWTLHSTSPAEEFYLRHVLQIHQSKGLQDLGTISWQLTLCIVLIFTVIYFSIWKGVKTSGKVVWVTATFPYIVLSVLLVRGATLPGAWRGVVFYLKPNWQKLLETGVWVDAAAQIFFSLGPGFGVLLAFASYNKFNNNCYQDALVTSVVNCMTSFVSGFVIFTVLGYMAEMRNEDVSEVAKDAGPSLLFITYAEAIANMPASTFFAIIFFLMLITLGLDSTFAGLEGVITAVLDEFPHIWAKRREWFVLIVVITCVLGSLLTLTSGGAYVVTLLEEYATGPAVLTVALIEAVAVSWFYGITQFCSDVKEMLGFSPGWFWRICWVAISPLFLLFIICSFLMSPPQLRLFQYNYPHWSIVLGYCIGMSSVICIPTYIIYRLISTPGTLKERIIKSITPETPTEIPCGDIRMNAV

Row | SMILES | Ki [1] [nM] | Ki [2] [nM] | I [3] [%] | IC50 [4] [nM] | I [5] [%] | Selectivity ratio [6]
1 | CN1[C@@H]2CC[C@H]1C[C@@H](OC(c1ccccc1)c1ccccc1Cl)C2 (some centres not stated) | 228 | 0.41 | 76.1 | 997 | 55.4 | 4.4
2 | CN1[C@@H]2CC[C@H]1C[C@@H](OC(c1ccccc1)c1cccc(Cl)c1)C2 (some centres not stated) | 21.6 | 0.98 | 74.7 | 228 | 24.5 | 10.6
3 | CN1[C@@H]2CC[C@H]1C[C@@H](OC(c1ccccc1)c1ccccc1F)C2 (some centres not stated) | 50 | 0.43 | 17.8 | 140 | 22.3 | 2.8
4 | CN1[C@@H]2CC[C@H]1C[C@@H](OC(c1ccccc1)c1ccccc1N)C2 (some centres not stated) [AMINOBENZTROPINE] | 1840 | 1.12 | 14 | 373 | 16 | 0.2
5 | Cc1ccccc1C(O[C@H]1C[C@H]2CC[C@@H](C1)N2C)c1ccccc1 (some centres not stated) | 309 | 0.5 | 66.5 | 1200 | 35.7 | 3.9
6 | CN1[C@@H]2CC[C@H]1C[C@@H](OC(c1ccccc1)c1cccc(C(F)(F)F)c1)C2 (some centres not stated) | 187 | 2.52 | 78.5 | 457 | 59.8 | 2.4
7 | CN1[C@@H]2CC[C@H]1C[C@@H](OC(c1ccccc1)c1cccc(F)c1)C2 (some centres not stated) | 68.5 | 0.6 | 82.4 | 250 | 42.2 | 3.7
8 | CN1C2CCC1CC(OC(c1ccccc1)c1ccc(Cl)cc1)C2 (configuration not stated) | – | 1.48 | 32 | – | 34 | 3.8
9 | CN1[C@@H]2CC[C@H]1C[C@@H](OC(c1cccc(F)c1)c1cccc(F)c1)C2 | 47.4 | 0.85 | 75.6 | 407 | 72.6 | 8.6
